Most compounds without a hit are left out; they make up all but 4% or so of the library.
DAGLB inh: blocks human DAGLB lipase activity. inhibition, % at 5.17 µM. actives 0.059% (n = 340,000). HEK293T DAGLB membrane lysate, EnzChek fluorogenic substrate. AID 504411; in the data active means inhibition above about 34%;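 further: 0% = enzyme with vehicle and 100% = wells lacking enzyme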
Target sequence (Q8NCG7 whole entry, looked up): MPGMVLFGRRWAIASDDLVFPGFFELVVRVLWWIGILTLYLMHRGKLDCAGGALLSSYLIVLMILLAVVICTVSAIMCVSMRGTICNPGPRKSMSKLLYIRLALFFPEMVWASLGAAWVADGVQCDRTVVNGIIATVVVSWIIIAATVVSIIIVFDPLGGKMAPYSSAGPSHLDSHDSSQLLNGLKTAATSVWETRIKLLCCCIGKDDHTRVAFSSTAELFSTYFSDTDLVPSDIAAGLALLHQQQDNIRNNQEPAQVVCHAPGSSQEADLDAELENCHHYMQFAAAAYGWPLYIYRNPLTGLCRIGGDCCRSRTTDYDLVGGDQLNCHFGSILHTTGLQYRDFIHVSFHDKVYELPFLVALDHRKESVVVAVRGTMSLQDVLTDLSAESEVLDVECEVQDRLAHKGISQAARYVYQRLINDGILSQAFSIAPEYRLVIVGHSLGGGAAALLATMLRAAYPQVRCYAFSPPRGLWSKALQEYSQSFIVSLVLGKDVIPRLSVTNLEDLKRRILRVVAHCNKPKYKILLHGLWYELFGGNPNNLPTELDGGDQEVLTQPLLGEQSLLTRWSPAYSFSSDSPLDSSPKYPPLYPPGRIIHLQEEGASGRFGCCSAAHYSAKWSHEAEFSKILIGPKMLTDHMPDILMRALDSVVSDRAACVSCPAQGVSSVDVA
GPR7 antag: blocks human GPR7 receptor signaling | P48145 | GPR7-expressing cells, fluorescence antagonist assay | inhibition, % at 4.4 µM | actives 1.1% (n = 290,000); in the data active means inhibition above about 16%, passing the limit was not always enough;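 further: cells stimulated with the agonist NPW; 0% = agonist with vehicle and 100% = vehicle without agonist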
MPTP inh: inhibitors of mitochondrial permeability transition pore; AID 602449; isolated mouse mitochondria, Ca2+ swelling absorbance, 30 min; inhibition, % at 10 µM; actives 1.4% (n = 360,000);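 active means inhibition of 50% or more, scaled per plate between neutral and stimulator controls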;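 further: 0% = DMSO wells given calcium and 100% = 1 mM EGTA wells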
TAAR1 agonist: human TAAR1 agonism; AID 624467; Q96RJ0; actives 0.99% (n = 360,000); CHO RD-HGA16 TAAR1, Fluo-8 calcium fluorescence; vehicle wells 0%, saturating PEA agonist 100%; activation, % at 3 µM;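 active means activation above the mean activation of all test compounds in the run plus 3 SD, cut at about 38% in these data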
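Assay system: CHO-derived RD-HGA16 cells with stable Gα16 and human TAAR1; timing: 17-24 h seeding, 75 min 37 °C dye, 30 min RT; read-out: % activation from peak over basal fluorescence ratio, DMSO-to-PEA scaled; measured by: kinetic Fluo-8 calcium fluorescence; benchmarks: low control DMSO, high control PEA (EC100); doses: 3 µM single concentration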
TAAR1 antagonist: antagonists of human TAAR1 | Q96RJ0 | CHO RD-HGA16 TAAR1, Fluo-8 calcium fluorescence, antagonist | inhibition, % at 3 µM | actives 1.5% (n = 360,000) | AID 624466;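 active means inhibition above a per-plate cutoff, the mean inhibition of test compounds on that plate plus 3 SD, cut at about 49% in these data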;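 further: 0% = DMSO plus EC80 beta-PEA response and 100% = DMSO alone without agonist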
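Material: CHO RD-HGA16 cells bearing hTAAR1; compound dosing: one-point dosing, 3 µM nominal final; schedule: dye loading 75 min at 37 °C, then 30 min room temperature; measured by: calcium fluorescence with Fluo-8; control set: vehicle and agonist controls; replication: n of 1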
MPTP counter: Rhodamine 123 counter-screen of mitochondrial pore hits; shares compounds with MPTP inh; isolated mitochondria, membrane potential, Rhodamine 123 fluorescence; inhibition, % at 10 µM; actives 78% (n = 5,000); in the data active means inhibition above about 22%;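 further: 0% = DMSO vehicle and 100% = positive control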
MPTP swell DR: dose response confirmation of mitochondrial permeability transition pore inhibitors; shares compounds with MPTP inh; isolated mitochondria swelling, absorbance; IC50, µM; actives 58% (n = 780); AID 651561; in the data active means IC50 below about 20 µM
MPTP counter DR: counter-screen for mitochondrial permeability transition pore inhibitors, dose response; isolated mitochondria counterscreen, fluorescence read-out; IC50, µM; actives 49% (n = 780); shares compounds with MPTP inh; in the data active means IC50 below about 80 µM
The depositor's hits bear a star; i = inactive; x = no result given.

SMILES	DAGLB inh	GPR7 antag	MPTP inh	TAAR1 agonist	TAAR1 antagonist	MPTP counter	others
CC1(C(=O)NS(=O)(=O)c2ccc(Cl)cc2)CCN1C(=O)c1cccc(F)c1 (stereo unspecified)	x	x	0	2	-2	x
COc1ccc(C(NC(=O)CC(C)C)c2c(O)ccc3ccccc23)cc1 (stereo unspecified)	-1	-4	2	4	-8	x
Nc1ncnc(N)c1N=Nc1ccccc1	2	-8	0	2	-2	x
CCOc1ccc(-c2cc(C(=O)Nc3cccc(C(F)(F)F)c3)[nH]n2)c(C)c1	x	x	26	1	36	x
CC(=O)c1cccc(NC(=O)CSc2ccc(-c3sc(C)nc3C)nn2)c1	0	8	-2	6	20	x
COc1cccc(CNC2CCCc3ccccc32)c1OC (stereo unspecified)	0	-7	60*	5	19	5	MPTP swell DR=>100;MPTP counter DR=>80
COc1ccc(CN2CCC(CO)(CCOc3ccccc3)CC2)cc1C	2	-2	68*	8	-11	-2	MPTP swell DR=20*;MPTP counter DR=>80
CSc1ncnc2c1ncn2CCCNCc1ccc(C)o1	0	x	1	0	-13	x
COc1ccccc1N(CC(=O)NCCSCc1ccccc1)S(C)(=O)=O	-2	7	0	9	-14	x
COc1ccc(CCN2CC(C(=O)NCCCc3ccncc3)CCC2=O)cc1 (stereo unspecified)	0	x	0	1	-6	x
CCOc1cc(N(CC)CC)ccc1/C=C(/C#N)c1nc2ccccc2[nH]1	-67	0	82*	48*	92*	54*
O=C(Nc1cc(Sc2nc3ccccc3s2)cc([N+](=O)[O-])c1)c1ccccc1	-8	-4	90*	4	-23	73*
Cc1nnc2n(-c3ccccc3)c(=O)c3c4c(sc3n12)COC(C(C)C)C4 (stereo unspecified)	-1	-13	-6	2	-4	x
Cc1ccc(S(=O)(=O)N2CCN(c3ncnc4sccc34)CC2)cc1	-2	6	82*	4	28	85*
Cc1ccc(O)c(NC(=O)c2onc(C)c2Cl)c1	-4	0	0	7	-22	x
Cc1ccc2nc(-c3ccc(C#N)cc3)c(Cc3ccccc3C(F)(F)F)n2c1	x	x	1	1	-38	x
Cc1c(C(=O)Nc2nonc2-c2ccc(F)cc2)oc2ccc(F)cc12	-4	-17	81*	3	2	84*
C[C@H](c1ccccc1)N1C[C@@H](COCc2ccccc2)Oc2cc(N3CC[C@@H](N(C)C)C3)ccc2S1(=O)=O	x	x	3	13	0	x
Cc1ccc(S(=O)(=O)n2ccc3c(OCCOCCNCc4ccc(F)cc4)cccc32)cc1	-1	24	68*	23	40	86*
Fc1ccc(NC(=S)SCc2ccc3c(c2)OCO3)cc1F	-5	x	76*	7	22	94*
Cc1ccc(NC(=O)c2ccccc2NS(=O)(=O)c2ccc(F)cc2)cc1S(=O)(=O)N1CCCCC1	8	-11	95*	8	27	84*
CC1(c2ccccc2)CC(C)(C)N2C(=O)C3(C(C#N)=C(N)Oc4cc(O)ccc43)c3cccc1c32 (stereo unspecified)	0	-17	-1	8	-15	x
CC1(C)CC(=O)C=C(C2CC2)C1=O	x	x	x	6	-20	x
CCC1=NN(C(=O)c2cccc(Br)c2)C(O)(c2ccc(Br)cc2)C1 (stereo unspecified)	11	-8	84*	3	18	89*
CCCCN1C(=O)/C(=C/C=C2\N(C)c3ccccc3C2(C)C)SC1=S	x	14	x	x	x	x
SMILES	DAGLB inh	GPR7 antag	MPTP inh	TAAR1 agonist	TAAR1 antagonist	MPTP counter	others
O=C(/C(Br)=C/Nc1cc(Cl)ccc1Cl)C(F)(F)F	1	-1	96*	0	-5	93*
CC1CCc2c(C(=O)Nc3cccc(-c4nn[nH]n4)c3)csc2C1 (stereo unspecified)	2	-3	1	0	-8	x
COCCNC(=O)c1cccc2c(-c3cccc(C(N)=O)c3)coc12	x	x	1	0	-20	x
O=C(N/N=C/c1cccc(Oc2ccccc2)c1)c1cccc(Br)c1	-8	-11	67*	2	57*	75*
COc1ccc(N(CC(=O)NCc2ccco2)S(C)(=O)=O)cc1OC	1	-1	2	6	-16	x
C=C1[C@@H](O)[C@H](CC(C)C)N(Cc2ccccc2Br)S1(=O)=O	8	x	2	0	8	x
CCOC(=O)c1c(NC(=O)CSc2ncnc3ccccc23)sc(C(C)=O)c1C	0	-2	58*	-1	4	4
CCOc1ccc(/C=C2\SC(=O)N(CCNC(=O)CN3C(=O)NC4(CCCC4)C3=O)C2=O)cc1OC	-2	-9	0	-1	9	x
COc1ccccc1Nc1nc(NCc2ccco2)c2ccccc2n1	x	-6	71*	0	-36	84*
O=C(NCCCN1CCCC1=O)C(=O)NCC1OCCCN1S(=O)(=O)c1cc(F)ccc1F (stereo unspecified)	-2	-28	0	3	1	x
CCOC(=O)N1CCc2cc(OC)c(OC)c3c2c1cc1cc(OC)c(OC)cc13	2	x	3	-1	-16	x
O=C(CSc1nnc(Cc2cccs2)n1Cc1ccco1)Nc1ccc(Br)cc1	3	3	0	10	0	x
N=c1sccn1CC(=O)Nc1cccc(Oc2ccccc2)c1	-2	9	92*	27	3	-1	MPTP swell DR=4.9*;MPTP counter DR=>80
S=C(NNc1ccnc2cc(Cl)ccc12)Nc1ccccc1Cl	2	-9	98*	1	9	77*
Cc1ccc(C)c(OCCCCn2cnc3ccccc3c2=O)c1	-7	9	-1	3	-19	x
COc1ccc(NC(=O)COC(=O)CNC(=O)COc2ccccc2)cc1OC	0	x	0	0	-5	x
COc1ccc(-c2coc3c(C(=O)NCc4ccc(OC)c(OC)c4)cccc23)c(C)c1	x	x	98*	4	56*	102*
COc1ccccc1N(Cc1ccccc1)S(=O)(=O)c1cccc(C(=O)O)c1	5	-2	-4	1	0	x
OC(c1ccc(-c2ccccc2)cc1)c1ncc(-c2ccc(C(F)(F)F)cc2)[nH]1 (stereo unspecified)	x	x	5	17	5	x
CC(=O)c1c(C)[nH]c(C(=O)CSc2ncnc3sc(-c4ccccc4)cc23)c1C	1	-6	96*	5	33	39*
Cc1cccc(C(=O)Nc2nc3ccc(S(C)(=O)=O)cc3s2)c1	2	-21	3	13	16	x

Screens (PubChem BioAssay)
